Shown are actives, neighbours in structure and some others; about 1.4% of the full set was active somewhere.
PDI inh: PDI (human) enzyme inhibition. P07237. PDI insulin aggregation turbidity, A650, 90 min. inhibition, % at 10 µM. actives 0.052% (n = 350,000);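 active = mean inhibition across replicates of 30% or more, whatever share of single replicates reach that level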
INS-1E GSIS act: GLuc luminescence reporter in INS-1E cells, primary screen for activators of glucose-dependent secretion of insulin; INS-1E GLuc reporter insulin secretion, 2-3 h; activation, % at 16.6 µM; actives 0.61% (n = 370,000); AID 743287;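 active = lowest replicate activation of at least 40%, so every replicate reaches that level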;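 note: 0% = median of neutral control wells and 100% = median of IBMX positive control wells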
Env fusion inh: inhibitors of HIV Env-mediated cell fusion | HeLa-JRFL Env/CEM21 cell fusion, luciferase | inhibition, % at 12.3 µM | actives 1.1% (n = 360,000) | AID 651610;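 active = mean replicate inhibition score of at least 50 and every replicate individually at or above 50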;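 note: 0% = plate neutral controls and 100% = maraviroc near 300 nM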
ERp5 inh: blocks human ERp5 reductase activity on insulin. ERp5 insulin aggregation, absorbance 650 nm, 90 min. actives 0.05% (n = 350,000). inhibition, % at 9.99 µM. AID 651711;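 active = mean replicate inhibition above about 25%, with every replicate also reaching it, limit read from the data, passing the limit was not always enough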
Target sequence (Q15084 whole entry, looked up): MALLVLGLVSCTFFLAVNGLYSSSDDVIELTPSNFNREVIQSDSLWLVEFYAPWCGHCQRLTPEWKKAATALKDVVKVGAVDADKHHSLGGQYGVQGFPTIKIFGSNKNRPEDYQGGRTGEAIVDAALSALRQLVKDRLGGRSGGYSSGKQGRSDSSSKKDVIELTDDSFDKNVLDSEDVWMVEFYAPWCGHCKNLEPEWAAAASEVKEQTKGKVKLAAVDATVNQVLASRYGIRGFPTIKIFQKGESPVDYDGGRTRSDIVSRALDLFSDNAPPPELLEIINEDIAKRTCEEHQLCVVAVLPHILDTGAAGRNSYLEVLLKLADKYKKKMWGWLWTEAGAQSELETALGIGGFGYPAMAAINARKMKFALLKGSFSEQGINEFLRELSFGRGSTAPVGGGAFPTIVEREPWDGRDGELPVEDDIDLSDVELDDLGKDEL
FN deposition inh: fibronectin deposition inhibition. actives 0.086% (n = 350,000). AH1F fibroblasts, Alexa488-fibronectin deposition fluorescence, overnight. inhibition, % at 12.6 µM;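 active = mean inhibition across replicates of 30% or more, regardless of how many single replicates reach that level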;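 note: positive control wells lacked labelled fibronectin entirely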
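material = AH1F fibroblast monolayer depositing Alexa488-labelled fibronectin into matrix | amount = 10000 AH1F cells/well | buffer or medium = DMEM plus 2% serum, read in PBS | incubation = 1 h cell adhesion before compound, then overnight fibronectin incubation | detection = fluorescence at 485 nm excitation, 525 nm emission | evaluation = percent inhibition as loss of matrix-bound fibronectin fluorescence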
Starred values were filed as active, the others as inactive; · = no result given; + = active, no number; ! = repeats disagree; [ ] = remark or other dose.

SMILES | PDI inh | INS-1E GSIS act | Env fusion inh | ERp5 inh | FN deposition inh
COc1ccc2c(c1)OC[C@H]1[C@H]2N2C(=O)CN(Cc3ccc(F)cc3)C(=O)[C@@]2(C)[C@H]1c1ccccc1 | 4 | -16 | 48 | -2 | -3
CCN(CC)C(=O)Cn1c(=O)oc2ccccc21 | -1 | 42* | -5 | 4 | -1
O=C(NN1C(=O)C2C3C=CC(O3)C2C1=O)c1cccc(O)c1 (stereo not given) | -3 | 3 | · | 3 | 4
COC(=O)C(CC#Cc1ccc2c(c1)[C@]1(C(=O)N2)[C@H](c2ccccc2OCCO)N2[C@H](c3ccccc3)[C@H](c3ccccc3)OC(=O)[C@H]2[C@@H]1C(=O)NC[C@H](O)c1ccccc1)C(=O)OC | · | · | 26[16.7 µM] | -5 | ·
NC1=NC[C@H](c2ccccc2)N1CCCCC1CCCCC1 | -9 | 285* | -1 | -5 | 10
O=[N+]([O-])c1ccc2nc(SCc3cn4ccccc4n3)[nH]c2c1 | -5 | 3 | 6 | 4 | -1
CCn1nnnc1NCc1ccc(OCc2c(F)cccc2Cl)c(OC)c1 | 1 | 43* | 14 | 5 | 1
CSc1nc(N)n2nc(C(C)(C)C)cc2n1 | 14 | 54* | 10 | 2 | -8
CN(C)C(=O)[C@@]1(Cc2ccccc2)COC(c2ccc(OCCCO)cc2)=N1 | · | · | -10[16.7 µM] | -4 | ·
Cc1nc(CNS(=O)(=O)c2ccc3c(c2)CCCC3)cs1 | · | · | 60* | -13 | -17
Nc1nc(NCc2ccccc2Cl)n(-c2ccccc2)n1 | 5 | 17 | -11 | 1 | 1
COc1cc2c(cc1O)C=[N+](Cc1cccc(OC(F)(F)F)c1)CC2 | · | · | 13[16.7 µM] | 0 | ·
CCC(=O)N1CCCCN2[C@H](CO)[C@H](c3ccc(-c4cccnc4)cc3)[C@@H]2C1 | · | -4 | · | -3 | ·
Cc1onc(-c2ccccc2Cl)c1C(=O)N(Cc1nc(-c2ccccc2)no1)C1CCCCC1 | -2 | 3 | 88* | · | 0
Nn1nnc2ccccc21 | -3 | · | 94* | -7 | 4
COc1ccc(Cc2nc(-c3ccc(-n4cccc4)cc3)no2)cc1OC | · | 56* | 31 | 1 | 1
CC(=O)N1[C@H](CN(C(=O)c2ccccc2)C(C)C)[C@H](c2ccccc2)[C@@H]1CO | · | 3 | · | · | ·
Cc1noc(C)c1S(=O)(=O)N(C)C[C@H]1Oc2ccc(NC(=O)Cc3ccccc3)cc2CC(=O)N([C@H](C)CO)C[C@H]1C | · | 18 | -17[16.7 µM] | · | ·
CO[C@H]1CC[C@@H]2CCOc3ccc(C#N)cc3C(=O)N(C)C[C@H](c3ccccc3)CC(=O)N(C)C[C@@H]1O2 | · | 14 | 15[16.7 µM] | · | -2
CC(C)c1[nH]nc2c1C(c1ccccc1)NC2=O (stereo not given) | · | 44* | 9 | 4 | -1
COc1cc(CN2[C@@H]3CNC[C@H]2C3c2ccc(/C=C/c3ccccc3)cc2)cc(OC)c1 (stereo not given in full) | · | 49*! | · | 1 | -3
N=c1n(CCN2CCOCC2)c2ccccc2n1CC(O)COc1ccccc1 (stereo not given) | 4 | · | · | · | ·
COc1ccc(CC(=O)c2ccc(OC)c(OC)c2)cc1 | -1 | 71* | 6 | 0 | 1
CNC[C@@H]1Oc2ccc(NC(=O)c3ccncc3)cc2CC(=O)N([C@@H](C)CO)C[C@H]1C | · | 9 | 7[16.7 µM] | 2 | -18
COc1ccc2nc(NC(=O)C3CCN(S(=O)(=O)c4cccc5nsnc45)CC3)sc2c1 | -12 | · | 80* | · | 14
SMILES | PDI inh | INS-1E GSIS act | Env fusion inh | ERp5 inh | FN deposition inh
COc1ccc(S(=O)(=O)Nc2ccc3c(c2)C(=O)N([C@@H](C)CO)C[C@@H](C)[C@H](CN(C)Cc2ccc4c(c2)OCO4)OCCCC[C@@H](C)O3)cc1 | · | 2 | -4[16.7 µM] | -2 | -5
COc1cccc(-c2ccc3c(c2)O[C@@H](CN(C)C)[C@@H](C)CN([C@@H](C)CO)S3(=O)=O)c1 | · | 14 | 9[16.7 µM] | -5 | ·
Cc1ccc(S(=O)(=O)N2CCN(C(=O)COC(=O)c3ccc(O)cc3)CC2)c(C)c1 | 17 | 49* | 16 | 6 | ·
CCCCC[C@@H](/C=C/C1C(=O)C=C[C@H]1C/C=C\CCCC(=O)OC)OC(C)=O (stereo not given in full) | 8 | 46* | -313 | 2 | 4
Cc1cccc(CN2CCSCC2)c1 | -3 | -2 | 9 | 5 | -3
CO[C@H]1CN(C)C(=O)c2ccc(NS(=O)(=O)c3ccc(-c4ccccc4)cc3)cc2OC[C@H](C)NC[C@H]1C | · | -5 | · | 4 | -5
C[C@H](O)C#Cc1ccc([C@@H]2[C@H]3CN(C(=O)c4cccc(F)c4)CCCCN3[C@H]2CO)cc1 | · | 10 | · | -2 | ·
CN(C(=O)COC(=O)c1cc([N+](=O)[O-])ccc1Sc1ccccc1)C1CCS(=O)(=O)C1 (stereo not given) | 1 | 13 | 4 | -8 | 7
CCCc1nc2n[nH]c(N)c2c2c1COC(C)(C)C2 | 8 | 49* | · | · | ·
O=C1CC(=O)N(CCNc2ncc(C(F)(F)F)cc2Cl)C(=O)N1 | -1 | · | · | · | ·
C[C@@H]1CN([C@H](C)CO)C(=O)Cc2cc(NC(=O)NC3CCCCC3)ccc2O[C@@H]1CN(C)S(=O)(=O)c1ccc(F)cc1 | · | -16 | · | 0 | ·
CCCCOc1ccc(/C=C/C(=O)OCC(=O)N2CC(=O)Nc3ccccc32)cc1OCC | 2 | 1 | 61* | -4 | -3
C[C@H]1CN([C@@H](C)CO)C(=O)c2cccc(NS(=O)(=O)c3cccs3)c2O[C@H]1CN(C)S(=O)(=O)c1ccc(Cl)cc1 | · | -13 | -10[16.7 µM] | 2 | ·
COc1ccc(NC(=O)Nc2ccc3c(c2)C(=O)N([C@H](C)CO)C[C@H](C)[C@@H](CN(C)Cc2ccc4c(c2)OCO4)OCCCC[C@H](C)O3)cc1 | · | -14 | 24[16.7 µM] | -2 | ·
CC1(Cc2ccc(C(F)(F)F)nc2)C(=O)Nc2cc(-c3ccccc3Cl)ccc21 (stereo not given) | 1 | · | 70* | 6 | -5
OCCN1CNC(=S)NC1 | 5 | 4 | -12 | -8 | 0
COC(=O)c1ccc(OC)c(OC2CCCC2)c1 | 0 | 47* | 6 | 6 | 5
Cc1cc(C)c2nc(C(F)(F)F)nc(N3CCN(C(=O)c4ccco4)CC3)c2c1 | 3 | · | 73* | · | 15
CCc1ccc2c(c1)NC(=O)C2(C)Cc1ccc(F)cc1 (stereo not given) | -5 | -17 | -13 | 2 | 6
CO[C@@H]1CN(C)C(=O)c2cc(NC(=O)Nc3ccc(Cl)cc3)ccc2OC[C@H](C)N(C)C[C@H]1C | · | -14 | 60*[16.7 µM] | · | -4
OCCNc1nc(-c2ccccc2)c2cc(Br)ccc2n1 | -1 | 59* | 4 | 6 | -9
COc1ccc(/C=C2\SC(N3CCCCC3)=NC2=O)cc1OC | 8 | 66* | -10 | -3 | 3
C[C@@H]1CC2=C(C(=O)OC(C)(C)O2)[C@H](c2ccc(Cl)cc2)O1 | · | 52* | -12 | -12 | 8
COc1ccc([C@H]2C=C(C(=O)N3CCN(Cc4ccc5c(c4)OCO5)CC3)O[C@@H](OCc3ccc(CO)cc3)C2)cc1 | · | · | -5[16.7 µM] | 3 | ·

Source: PubChem BioAssay (Broad Institute)
